Test results: ChEMBL document CHEMBL4422663, “Suppression of Tumor Growth and Metastases by Targeted Intervention in Urokinase Activity with Cyclic Peptides” (J Med Chem, 2019)
pKd, pKi: −log10 of the molar value. Calls of active or inactive are those of the source. The calls are words filed in the database; no cut-off is given here. Positions of bridges follow the written chain, without caps; N, C: chain ends. Residues, ends and D or L forms follow the SMILES beside them.

How the values were obtained:
Coagulation factor XI = Coagulation factor XI (Homo sapiens, UniProt P03951); assay: Inhibition of human factor 11a preincubated for 15 mins followed by chromogenic substrate addition
[1] = target: T1, Urokinase-type plasminogen activator (Mus musculus, UniProt P06869); assay: Inhibition of mouse uPA
[2] = target: T1, Urokinase-type plasminogen activator; assay: Inhibition of mouse uPA preincubated for 15 mins followed by chromogenic substrate addition
[3] = target: T1, Urokinase-type plasminogen activator; assay: Inhibition of mouse uPA serine protease domain preincubated for 15 mins followed by chromogenic substrate addition
[4] = target: Urokinase-type plasminogen activator (Mus musculus) (UniProt P06869); assay: Inhibition of the intrinsic peri-cellular uPA in mouse CT26 cells assessed as reduction in cell invasion at 33 to 100 uM by Transwell invasion assay relative to control
Prothrombin [5] = target: Prothrombin (Homo sapiens, UniProt P00734); assay: Inhibition of human thrombin preincubated for 15 mins followed by chromogenic substrate addition
Plasma kallikrein [6] = target: Plasma kallikrein (Homo sapiens, UniProt P03952); assay: Inhibition of human plasma kallikrein preincubated for 15 mins followed by chromogenic substrate addition
[7] = target: T1, Urokinase-type plasminogen activator; assay: Binding affinity to mouse uPA expressed in HEK2936E cells by ITC assay
[8] = target: Tissue-type plasminogen activator (Homo sapiens, UniProt P00750); assay: Inhibition of human tissue-type plasminogen activator preincubated for 15 mins followed by chromogenic substrate addition
[9] = target: Urokinase-type plasminogen activator (Mus musculus) (UniProt P06869); assay: Inhibition of the intrinsic peri-cellular uPA in mouse CT26 cells assessed as reduction in cell migration at 30 to 100 uM measured every hour by wound healing assay relative to control; type: cell-based
Plasma kallikrein [10] = target: Plasma kallikrein (Mus musculus, UniProt P26262); assay: Inhibition of mouse plasma kallikrein preincubated for 15 mins followed by chromogenic substrate addition
CT26 [11] = assay: Cytotoxicity against mouse CT26 cells at 100 uM; type: cell-based; conditions: ct26, 100 µM
[12] = target: Urokinase-type plasminogen activator (Mus musculus) (UniProt P06869); assay: Binding affinity to mouse uPA assessed as dissociation rate constant after 600 secs by SPR assay
[13] = target: Tissue-type plasminogen activator (Mus musculus, UniProt P11214); assay: Inhibition of mouse tissue-type plasminogen activator preincubated for 15 mins followed by chromogenic substrate addition
Plasminogen [14] = target: Plasminogen (Homo sapiens, UniProt P00747); assay: Inhibition of human plasmin preincubated for 15 mins followed by chromogenic substrate addition
[15] = target: T1, Urokinase-type plasminogen activator; assay: Binding affinity to mouse uPA by SPR assay
Prothrombin [16] = target: Prothrombin (Mus musculus, UniProt P19221); assay: Inhibition of mouse thrombin preincubated for 15 mins followed by chromogenic substrate addition
[17] = target: Urokinase-type plasminogen activator (Homo sapiens, UniProt P00749); assay: Inhibition of human uPA preincubated for 15 mins followed by chromogenic substrate addition
[18] = target: T2, Suppressor of tumorigenicity 14 protein (Homo sapiens, UniProt Q9Y5Y6); assay: Inhibition of human matriptase preincubated for 15 mins followed by chromogenic substrate addition
T2 sequence (Q9Y5Y6 whole entry): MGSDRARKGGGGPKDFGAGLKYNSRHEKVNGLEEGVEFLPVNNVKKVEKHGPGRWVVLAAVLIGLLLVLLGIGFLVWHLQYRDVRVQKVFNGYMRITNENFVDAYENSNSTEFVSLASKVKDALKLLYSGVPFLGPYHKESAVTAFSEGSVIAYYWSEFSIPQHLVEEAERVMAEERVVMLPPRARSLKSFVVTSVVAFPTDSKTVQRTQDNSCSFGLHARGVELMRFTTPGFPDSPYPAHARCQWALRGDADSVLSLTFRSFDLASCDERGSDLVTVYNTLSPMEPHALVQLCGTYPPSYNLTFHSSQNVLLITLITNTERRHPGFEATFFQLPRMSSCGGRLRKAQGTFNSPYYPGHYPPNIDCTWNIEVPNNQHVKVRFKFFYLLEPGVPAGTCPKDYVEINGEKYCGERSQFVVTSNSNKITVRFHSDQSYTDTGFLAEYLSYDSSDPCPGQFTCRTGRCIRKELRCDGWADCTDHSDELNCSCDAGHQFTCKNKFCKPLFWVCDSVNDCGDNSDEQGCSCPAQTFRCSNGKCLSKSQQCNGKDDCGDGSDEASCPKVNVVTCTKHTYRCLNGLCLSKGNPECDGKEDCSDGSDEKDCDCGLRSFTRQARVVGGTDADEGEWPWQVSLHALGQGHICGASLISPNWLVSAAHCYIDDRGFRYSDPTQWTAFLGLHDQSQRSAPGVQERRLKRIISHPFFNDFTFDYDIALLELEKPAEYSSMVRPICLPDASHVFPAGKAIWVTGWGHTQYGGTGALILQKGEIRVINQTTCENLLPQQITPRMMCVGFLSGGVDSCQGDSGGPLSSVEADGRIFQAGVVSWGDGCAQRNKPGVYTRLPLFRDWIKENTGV

[19] = Inhibition of mouse trypsin preincubated for 15 mins followed by chromogenic substrate addition
[20] = target: Vitamin K-dependent protein C (Homo sapiens, UniProt P04070); assay: Inhibition of human activated protein C preincubated for 15 mins followed by chromogenic substrate addition
Plasminogen [21] = target: Plasminogen (Mus musculus, UniProt P20918); assay: Inhibition of mouse plasmin preincubated for 15 mins followed by chromogenic substrate addition
CT26 [22] = assay: Antimetastatic activity against GFP-fused mouse CT26 cells allografted in Balb/c mouse assessed as reduction in hyperplastic weights at 12.3 mg/kg, ip administered daily for 15 days by fluorescence-based assay; type: functional, organism-based
How it was run: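 Lung metastasis model: male Balb/c mice (~20 g, 6/group) given 10^6 GFP-CT-26 cells i.v. with peptide or saline, then daily i.p. dosing Day 1–15. Lungs resected and weighed immediately at sacrifice on Day 16; hyperplastic weight = lung weight minus weight of lungs from non-implanted normal mice.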

CT26 [23] = assay: Antimetastatic activity against GFP-fused mouse CT26 cells allografted in Balb/c mouse assessed as reduction in tumor nodule numbers at 12.3 mg/kg, ip administered daily for 15 days by fluorescence-based assay; type: functional, organism-based
How it was run: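 Lung metastasis model: male Balb/c mice (~20 g, 6/group) given 10^6 GFP-CT-26 cells i.v. with peptide or saline, daily i.p. dosing Day 1–15, sacrificed Day 16. Surface tumor nodules on pleural surfaces counted per lung after soaking in formaldehyde.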

CT26 [24] = assay: Antimetastatic activity against mouse CT26 cells allografted in Balb/c mouse assessed as reduction genomic DNA of metastatic cells at 12.3 mg/kg, ip administered daily for 15 days by qPCR analysis; type: functional, organism-based
How it was run: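 Male Balb/c mice (~20 g, 6/group) given 10^6 GFP-CT-26 cells i.v. in 200 µl mixed with peptide or saline, then daily i.p. peptide Day 1–15; sacrificed Day 16. Lung total DNA isolated after homogenization; 200 ng per SYBR Green qPCR, quantified against standard curve of CT-26 DNA spiked into normal lung DNA (0.135%-100%).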

CT26 [25] = assay: Antimetastatic activity against mouse CT26 cells allografted in Balb/c mouse at 12.3 mg/kg, ip administered daily for 15 days by hematoxylin and eosin staining -based assay; type: functional, organism-based
How it was run: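 Lung metastasis model: male Balb/c mice given 10^6 GFP-CT-26 cells i.v., daily i.p. dosing Day 1–15, sacrificed Day 16. Formalin-fixed, paraffin-embedded lung sections stained with H&E for histology alongside normal lungs.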

CT26 [26] = assay: Antimetastatic activity against GFP-fused mouse CT26 cells allografted in Balb/c mouse assessed as reduction in relative fluorescence at 12.3 mg/kg, ip administered daily for 15 days by fluorescence-based assay; type: functional, organism-based
How it was run: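 Lung metastasis model: male Balb/c mice (~20 g, 6/group) given 10^6 GFP-CT-26 cells i.v. with peptide or saline, daily i.p. dosing Day 1–15, sacrificed Day 16. Resected lungs imaged for GFP with 488 nm excitation, emission 520; signal collected over 20×20 mm2 per lung; non-implanted normal group used for background subtraction.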

[27] = target: Urokinase-type plasminogen activator (Mus musculus) (UniProt P06869); assay: Inhibition of the intrinsic peri-cellular uPA in mouse CT26 cells assessed as reduction in cell invasion measured every hour by transwell assay; type: cell-based
CT26 [28] = assay: Anti-tumor activity against […] mouse CT26 cells allografted in Balb/c mouse assessed as tumor growth inhibition at 12.3 mg/kg, ip administered daily for 15 days and measured on day 16 by […]; type: functional; conditions: read-out: TGI
How it was run: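 CT-26 cells implanted subcutaneously in right flank of Balb/c mice; once tumors reached about 150~200 mm3, daily intraperitoneal dosing with peptide or saline for 15 days. Mice sacrificed on Day 16; tumors resected and weighed; tumor growth reduction relative to saline group.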

[29] = Toxicity in Balb/c mouse allografted with mouse CT26 cells assessed as effect on body weight at 12.3 mg/kg, ip administered daily for 15 days; type: organism-based; conditions: in vivo, 360 h
How it was run: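 CT-26 tumour-bearing Balb/c mice dosed i.p. daily with peptide or saline; body weights recorded daily over the 15 days.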

[30] = target: Urokinase-type plasminogen activator (Mus musculus) (UniProt P06869); assay: Inhibition of the intrinsic peri-cellular uPA in mouse CT26 cells assessed as reduction in cell migration at 100 uM measured every hour by wound healing assay relative to control; type: cell-based
MCF7 = assay: Anti-invasive activity in human MCF7 cells at 100 uM measured every hour by transwell assay; type: functional, cell-based
[31] = target: Urokinase-type plasminogen activator (Mus musculus) (UniProt P06869); assay: Inhibition of the intrinsic peri-cellular uPA in mouse CT26 cells assessed as reduction in cell invasion at 100 uM […] by transwell assay; type: cell-based
How it was run: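 CT-26 cells, 2×10^5 per Matrigel-coated Transwell top chamber in serum-free DMEM with peptide; 10% serum medium below. After 24 h, invaded underside cells stained with 0.1% crystal violet, eluted in 33% acetic acid, read at A570 and normalized to untreated (100%). Triplicates. The legend gives a 0.1–100 μM dose range, with IC50 derived from the dose-response.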

T1 sequence (P06869 21-178 limits assumed): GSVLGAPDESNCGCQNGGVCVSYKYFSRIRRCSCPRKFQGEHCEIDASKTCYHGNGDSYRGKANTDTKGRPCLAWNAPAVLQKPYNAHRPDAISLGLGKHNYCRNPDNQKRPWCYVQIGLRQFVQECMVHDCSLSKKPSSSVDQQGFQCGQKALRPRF
T1 sequence (P06869 180-433 limits assumed): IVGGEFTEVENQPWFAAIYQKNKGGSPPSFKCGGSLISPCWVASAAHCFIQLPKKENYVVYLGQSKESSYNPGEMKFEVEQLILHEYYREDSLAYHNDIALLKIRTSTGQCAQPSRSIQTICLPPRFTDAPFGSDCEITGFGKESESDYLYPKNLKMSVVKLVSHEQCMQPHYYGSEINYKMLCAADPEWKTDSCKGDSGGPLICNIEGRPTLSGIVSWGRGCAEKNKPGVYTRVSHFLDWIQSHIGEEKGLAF
Urokinase-type plasminogen activator (Mus musculus), sequence (P06869 21-178 limits assumed): as the sequence (P06869 21-178 limits assumed) above
Urokinase-type plasminogen activator (Mus musculus), sequence (P06869 180-433 limits assumed): as the sequence (P06869 180-433 limits assumed) above
Plasma kallikrein (Homo sapiens, UniProt P03952), sequence (P03952 20-390 limits assumed): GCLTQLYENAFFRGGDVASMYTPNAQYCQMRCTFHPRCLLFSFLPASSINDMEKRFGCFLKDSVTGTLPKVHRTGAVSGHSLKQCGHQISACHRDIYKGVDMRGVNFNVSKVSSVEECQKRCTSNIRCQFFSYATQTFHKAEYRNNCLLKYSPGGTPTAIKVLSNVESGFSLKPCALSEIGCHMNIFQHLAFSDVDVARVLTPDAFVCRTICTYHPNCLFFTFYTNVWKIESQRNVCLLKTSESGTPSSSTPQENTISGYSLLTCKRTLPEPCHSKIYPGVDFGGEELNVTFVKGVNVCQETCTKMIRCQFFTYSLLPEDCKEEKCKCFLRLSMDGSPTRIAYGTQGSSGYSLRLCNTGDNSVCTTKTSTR
Plasma kallikrein (Homo sapiens, UniProt P03952), sequence (P03952 391-638 limits assumed): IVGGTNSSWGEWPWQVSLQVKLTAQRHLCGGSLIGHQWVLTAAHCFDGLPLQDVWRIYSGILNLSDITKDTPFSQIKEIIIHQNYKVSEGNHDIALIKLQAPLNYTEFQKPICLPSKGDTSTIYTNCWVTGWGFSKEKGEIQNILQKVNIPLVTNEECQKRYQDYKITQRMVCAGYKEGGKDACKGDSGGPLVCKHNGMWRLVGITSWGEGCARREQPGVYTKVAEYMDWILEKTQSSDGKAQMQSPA
Tissue-type plasminogen activator (Mus musculus, UniProt P11214), sequence (P11214 whole entry): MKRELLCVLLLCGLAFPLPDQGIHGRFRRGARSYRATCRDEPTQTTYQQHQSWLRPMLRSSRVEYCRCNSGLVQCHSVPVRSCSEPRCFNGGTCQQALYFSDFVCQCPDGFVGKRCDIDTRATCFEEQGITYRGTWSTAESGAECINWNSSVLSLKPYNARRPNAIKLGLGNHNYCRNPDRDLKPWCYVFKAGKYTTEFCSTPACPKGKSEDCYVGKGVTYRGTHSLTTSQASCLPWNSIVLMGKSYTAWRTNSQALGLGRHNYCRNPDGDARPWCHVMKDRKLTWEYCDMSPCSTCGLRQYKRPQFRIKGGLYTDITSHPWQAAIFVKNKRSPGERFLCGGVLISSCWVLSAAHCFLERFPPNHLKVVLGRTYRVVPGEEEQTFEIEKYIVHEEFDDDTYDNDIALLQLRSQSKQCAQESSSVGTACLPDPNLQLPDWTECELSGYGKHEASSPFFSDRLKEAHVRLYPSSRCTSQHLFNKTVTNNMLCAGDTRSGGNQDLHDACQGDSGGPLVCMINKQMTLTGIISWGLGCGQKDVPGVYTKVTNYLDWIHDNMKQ
Tissue-type plasminogen activator (Homo sapiens, UniProt P00750), sequence (P00750 whole entry): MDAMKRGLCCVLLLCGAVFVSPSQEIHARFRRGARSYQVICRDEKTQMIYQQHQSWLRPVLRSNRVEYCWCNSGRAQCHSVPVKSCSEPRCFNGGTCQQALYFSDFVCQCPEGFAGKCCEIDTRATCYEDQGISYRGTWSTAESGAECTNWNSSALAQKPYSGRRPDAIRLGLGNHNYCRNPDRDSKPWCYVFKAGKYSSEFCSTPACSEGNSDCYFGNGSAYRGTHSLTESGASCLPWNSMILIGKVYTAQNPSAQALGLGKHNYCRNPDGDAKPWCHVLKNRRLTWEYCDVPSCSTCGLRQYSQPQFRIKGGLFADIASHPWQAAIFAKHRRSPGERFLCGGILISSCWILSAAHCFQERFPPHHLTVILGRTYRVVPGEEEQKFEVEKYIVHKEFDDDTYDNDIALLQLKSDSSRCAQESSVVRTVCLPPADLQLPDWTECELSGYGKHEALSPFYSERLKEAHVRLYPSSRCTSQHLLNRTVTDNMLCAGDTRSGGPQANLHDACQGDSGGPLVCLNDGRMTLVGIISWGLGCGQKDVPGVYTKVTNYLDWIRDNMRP
Plasminogen (Mus musculus, UniProt P20918), sequence (P20918 98-581 limits assumed): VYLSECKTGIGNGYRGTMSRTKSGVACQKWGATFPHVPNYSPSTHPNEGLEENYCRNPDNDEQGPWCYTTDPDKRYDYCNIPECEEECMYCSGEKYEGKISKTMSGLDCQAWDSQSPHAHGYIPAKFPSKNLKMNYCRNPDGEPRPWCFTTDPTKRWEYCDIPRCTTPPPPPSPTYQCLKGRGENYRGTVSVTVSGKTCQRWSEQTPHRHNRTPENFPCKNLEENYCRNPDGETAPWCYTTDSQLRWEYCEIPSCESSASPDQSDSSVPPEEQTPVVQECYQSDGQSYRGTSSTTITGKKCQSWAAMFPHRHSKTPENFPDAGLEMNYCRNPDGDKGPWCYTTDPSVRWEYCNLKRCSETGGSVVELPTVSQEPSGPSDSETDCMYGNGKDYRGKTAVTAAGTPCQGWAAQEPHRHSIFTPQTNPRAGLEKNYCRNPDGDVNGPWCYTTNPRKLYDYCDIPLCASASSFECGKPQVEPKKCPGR
Plasminogen (Mus musculus, UniProt P20918), sequence (P20918 582-812 limits assumed): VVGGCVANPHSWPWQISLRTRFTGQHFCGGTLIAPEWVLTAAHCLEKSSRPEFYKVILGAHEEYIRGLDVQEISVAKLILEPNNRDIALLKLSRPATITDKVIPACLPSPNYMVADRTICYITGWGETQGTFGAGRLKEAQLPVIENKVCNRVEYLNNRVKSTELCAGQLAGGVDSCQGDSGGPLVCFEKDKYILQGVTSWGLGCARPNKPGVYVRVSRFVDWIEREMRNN
Plasminogen (Homo sapiens, UniProt P00747), sequence (P00747 97-580 limits assumed): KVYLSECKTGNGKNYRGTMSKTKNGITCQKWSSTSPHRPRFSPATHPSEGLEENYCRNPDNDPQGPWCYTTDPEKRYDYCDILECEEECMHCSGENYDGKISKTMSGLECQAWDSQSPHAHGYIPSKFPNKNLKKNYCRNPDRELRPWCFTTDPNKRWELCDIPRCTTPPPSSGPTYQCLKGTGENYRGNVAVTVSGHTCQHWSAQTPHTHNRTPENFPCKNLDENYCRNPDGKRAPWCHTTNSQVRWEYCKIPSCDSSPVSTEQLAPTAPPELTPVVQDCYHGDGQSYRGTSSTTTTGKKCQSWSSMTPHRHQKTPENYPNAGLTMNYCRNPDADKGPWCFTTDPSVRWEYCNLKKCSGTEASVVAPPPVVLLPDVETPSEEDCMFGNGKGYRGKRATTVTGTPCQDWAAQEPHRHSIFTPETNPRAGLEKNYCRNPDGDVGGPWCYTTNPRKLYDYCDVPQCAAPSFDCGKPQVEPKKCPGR
Plasminogen (Homo sapiens, UniProt P00747), sequence (P00747 581-810 limits assumed): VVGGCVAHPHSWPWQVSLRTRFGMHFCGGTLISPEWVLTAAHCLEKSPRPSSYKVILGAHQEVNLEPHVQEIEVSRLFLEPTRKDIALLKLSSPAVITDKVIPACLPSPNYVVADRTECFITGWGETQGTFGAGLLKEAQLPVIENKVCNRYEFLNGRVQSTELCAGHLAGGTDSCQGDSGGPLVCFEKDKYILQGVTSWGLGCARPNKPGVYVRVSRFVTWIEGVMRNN
Coagulation factor XI, sequence (P03951 19-387 limits assumed): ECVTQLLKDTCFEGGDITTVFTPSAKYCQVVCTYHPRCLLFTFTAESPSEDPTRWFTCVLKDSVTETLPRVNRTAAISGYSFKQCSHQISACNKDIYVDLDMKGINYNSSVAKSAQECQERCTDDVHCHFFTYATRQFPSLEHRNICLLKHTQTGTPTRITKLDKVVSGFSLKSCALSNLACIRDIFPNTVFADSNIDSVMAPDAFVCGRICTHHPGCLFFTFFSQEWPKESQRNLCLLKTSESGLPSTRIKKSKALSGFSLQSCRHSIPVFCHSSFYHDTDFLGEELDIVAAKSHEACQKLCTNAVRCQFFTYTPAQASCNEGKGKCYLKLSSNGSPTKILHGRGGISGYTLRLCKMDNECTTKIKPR
Coagulation factor XI, sequence (P03951 388-625 limits assumed): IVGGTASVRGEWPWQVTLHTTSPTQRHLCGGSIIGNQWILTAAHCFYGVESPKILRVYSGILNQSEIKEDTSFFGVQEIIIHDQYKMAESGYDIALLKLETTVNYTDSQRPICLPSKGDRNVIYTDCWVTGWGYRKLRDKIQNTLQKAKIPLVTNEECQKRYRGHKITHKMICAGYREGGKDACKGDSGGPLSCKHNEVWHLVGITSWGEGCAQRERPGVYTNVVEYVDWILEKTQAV

Row | SMILES | pKi (Coagulation factor XI) | pKi [1] | pKi [2] | pKi [3] | pKi (Prothrombin [5]) | pKi (Plasma kallikrein [6]) | pKd [7] | pKi [8] | inhibition [9] | pKi (Plasma kallikrein [10]) | Activity (CT26 [11]) | pKi [13] | pKi (Plasminogen [14]) | pKd [15] | pKi (Prothrombin [16]) | pKi [17] | pKi [18] | pKi [19] | pKi [20] | pKi (Plasminogen [21]) | other results
1 | CC[C@H](C)[C@@H]1NC(=O)[C@H](Cc2ccc(O)cc2)NC(=O)[C@H](CCCNC(=N)N)NC(=O)[C@H](CO)NC(=O)[C@H](Cc2ccc(O)cc2)NC(=O)[C@H](C)NC(=O)[C@@H]2CCCN2C(=O)[C@@H](NC(C)=O)CSSC[C@@H](C(N)=O)NC(=O)CNC1=O (Ac-CPAYSRYIGC-NH2; disulfide 1-10) | < 4.60 | 7.70 | 7.70 | 6.61 | < 4.60 | < 4.60 | 7.38 | < 4.60 | 30% | < 4.60 | Non-Toxic | < 4.60 | < 4.60 | 7.83 | < 4.60 | 6.04 | < 4.60 | 5.80 | < 4.60 | < 4.60 | inhibition [4]: 70 to 80%; K [12]: 0.0064 s⁻¹
2 | CC(=O)N[C@H]1CSSC[C@@H](C(N)=O)NC(=O)[C@H](CC(=O)O)NC(=O)[C@H](CC(C)C)NC(=O)[C@H](Cc2ccc(O)cc2)NC(=O)[C@H](CCCNC(=N)N)NC(=O)[C@H](CO)NC(=O)[C@H](Cc2ccc(O)cc2)NC(=O)[C@H](C)NC(=O)[C@@H]2CCCN2C1=O (Ac-CPAYSRYLDC-NH2; disulfide 1-10) | < 4.60 | 6.26 | 6.26 | 5.75 | < 4.60 | < 4.60 | 6.45 | < 4.60 | 30% | < 4.60 | Non-Toxic | < 4.60 | < 4.60 | 6.40 | < 4.60 | 4.82 | < 4.60 | 5.08 | < 4.60 | < 4.60 | Activity (CT26 [22]): inactive; Activity (CT26 [23]): inactive; Activity (CT26 [24]): inactive; Activity (CT26 [25]): Active; Activity (CT26 [26]): inactive; inhibition [27]: Dose-dependent effect; inhibition in vivo at 12.3 mg/kg (CT26 [28]): 36.4%; Activity [29]: Non-Toxic
3 | CC[C@H](C)[C@@H]1NC(=O)[C@H](Cc2ccc(O)cc2)NC(=O)[C@H](C)NC(=O)[C@H](CO)NC(=O)[C@H](Cc2ccc(O)cc2)NC(=O)[C@H](C)NC(=O)[C@@H]2CCCN2C(=O)[C@@H](N)CSSC[C@@H](C(=O)O)NC(=O)CNC1=O (H-CPAYSAYIGC-OH; disulfide 1-10) | – | – | – | – | – | – | – | – | – | – | Non-Toxic | – | – | – | – | – | – | – | – | – | inhibition [30]: inactive; Activity (MCF7): inactive; inhibition [31]: inactive
